Screens deposited in PubChem by several laboratories.
Hits are enriched below; roughly 2% of the tested compounds scored in any of these assays.
eIF4H inh: inhibitors of RNA binding by human eIF4H; eIF4H fluorescence polarization binding assay; inhibition, % at 35 µM; 290,000 tested, 0.94% active;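 further: calls also rest on retests at 20 µM and on dose response follow-up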
HCV NS3 hel inh: inhibitors of Hepatitis C virus NS3 helicase; NS3 helicase DNA unwinding, Cy5 molecular beacon fluorescence; inhibition, % at 10.9 µM; 290,000 tested, 0.56% active; AID 1800;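 active means inhibition above the mean of all tested compounds plus 3 SD, set per campaign, cut at about 35% in these data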;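 further: 0% = DMSO wells and 100% = thioflavine S control wells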
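System: NS3 helicase fragment of HCV / Schedule: 1 h at 25 °C / Control set: DMSO alone as 0% and 110 µM thioflavine S as 100% / Reagent: Cy5/quencher beacon DNA duplex and ATP to start / Technique: Cy5 fluorescence / Replication: singlicate / Evaluation: % inhibition of end-to-start signal ratio versus controls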
MLLE-PAM2 inh: blocks PAM2 peptide binding to the PABP1 MLLE domain | P11940 | GST-MLLE / FITC-PAM2 fluorescence polarization | inhibition, % at 20 µM | 360,000 tested, 0.36% active; in the data active means inhibition above about 35%, passing the limit was not always enough;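 further: plate controls were DMSO wells with GST-MLLE for no effect and wells lacking GST-MLLE protein for full effect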
Target sequence (P11940 whole entry, looked up, the tested form may be a part): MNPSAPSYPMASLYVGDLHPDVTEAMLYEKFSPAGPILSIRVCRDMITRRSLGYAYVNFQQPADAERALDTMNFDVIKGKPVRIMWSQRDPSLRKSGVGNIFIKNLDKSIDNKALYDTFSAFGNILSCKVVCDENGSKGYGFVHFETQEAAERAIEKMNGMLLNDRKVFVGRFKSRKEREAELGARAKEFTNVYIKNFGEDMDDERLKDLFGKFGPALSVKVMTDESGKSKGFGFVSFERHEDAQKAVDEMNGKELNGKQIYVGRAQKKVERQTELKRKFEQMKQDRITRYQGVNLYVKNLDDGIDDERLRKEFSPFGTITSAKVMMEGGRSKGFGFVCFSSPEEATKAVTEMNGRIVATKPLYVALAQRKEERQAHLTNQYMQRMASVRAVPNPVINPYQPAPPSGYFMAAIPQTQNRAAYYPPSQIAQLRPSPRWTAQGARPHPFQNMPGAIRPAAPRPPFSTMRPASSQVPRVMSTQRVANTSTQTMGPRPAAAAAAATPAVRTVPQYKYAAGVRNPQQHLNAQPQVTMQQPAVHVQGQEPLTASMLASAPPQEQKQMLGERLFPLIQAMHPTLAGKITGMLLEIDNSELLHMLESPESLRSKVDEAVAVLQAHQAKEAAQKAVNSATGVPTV
HCV core dimer: HCV core protein dimerization inhibition; 300,000 tested, 0.33% active; inhibition, % at 5 µM; AID 1899; TR-FRET GST/Flag-core106 dimerization, 1536-well;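 active means inhibition above the mean of all tested compounds plus 3 SD, set per screening campaign, cut at about 45% in these data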
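System: GST-tagged and Flag-tagged HCV core protein residues 1-106 / Input: core106 proteins, GST 13.5 nM and Flag 17 nM / Buffer or medium: KF-containing HEPES buffer, pH 7.45, DTT, CHAPS, BSA / Probe or stimulus: Eu-anti-GST and XL665-anti-Flag labelled anti-tag antibodies / Schedule: 4 h, 22.5 °C incubation / Technique: TR-FRET 671 and 617 nm emission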
PABP FP inh: blocks human PABP binding to poly(A) RNA; P11940; fluorescence polarization; inhibition, % at 35 µM; 290,000 tested, 1% active; AID 2014;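 further: calls also rest on retests at 20 µM and on dose response follow-up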
FID counter: fluorescent intercalator displacement, NS3 helicase counter-screen. DNA fluorescent intercalator displacement, fluorescence. inhibition, % at 7.9 µM. 290,000 tested, 0.17% active; in the data active means inhibition above about 37%;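 further: 0% = vehicle and 100% = reference compound; higher means more ethidium bromide displaced from hairpin DNA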
The depositor's hits bear a star; ? = inconclusive; . = not tested or not shown. Unless noted, how the calls were made is not given here.

SMILES	eIF4H inh	HCV NS3 hel inh	MLLE-PAM2 inh	HCV core dimer	PABP FP inh	FID counter
C/C=C(\C)C(=O)NCCN1C2=NC[C@H](C(C)C)N2C[C@H]1Cc1ccc(O)cc1	-13	-10	-11	-3	0	10
Cc1cc2cc(CNC(=O)COc3ccccc3)ccc2n1C	9	-56	50*	20	10	-23
CCN(CC)c1nc2ccccc2nc1C(C#N)C(=O)NCCc1ccccc1 (stereo unspecified)	29*	-5	48	-5	70	-10
CCN(CC)C(=O)COC(=O)c1cc(-c2ccc(OC)cc2)nc2ccccc12	13	-10	-5	6	3	-21
CCOc1ccc(-c2cc(C)n3nc(C(N)=O)cc3n2)cc1	4	6	-1	50*	10	-10
O=C(CSc1n[nH]c(-c2cccnc2)n1)Nc1ccccc1C(F)(F)F	-6	-5	-33	9	2	-10
CCOc1ccccc1NC(=O)COC(=O)C12CC3CC(CC(O)(C3)C1)C2	.	.	1	.	.	.
COc1ccc(CN(CC(=O)NCc2ccco2)C(=O)CNS(=O)(=O)c2ccc(C)cc2)cc1	-9	5	-19	-5	2	-34
Cc1ccc(C(=O)/C=C/C(=O)c2ccc(C)cc2)cc1	.	-1	1	2	87*	0
O=C(Cc1cccs1)NNC(=O)c1ccc(F)cc1	?	3	-9	1	55*	2
CCC(=O)N/N=C(\C)CC(=O)Nc1ccc2c(c1)OCCO2	0	1	-9	-6	7	-20
Cc1cccc(N2CCN(S(=O)(=O)c3ccc4[nH]c(=O)ccc4c3)CC2)c1C	5	-23	-3	32	15	-26
COc1cc(C#N)ccc1OCC(=O)NCc1cccs1	1.9*	-8	9	3	72	-10
CC(C)(C)Cc1nnc(NC(=O)Cc2cccs2)s1	22	14	-1	51*	7	-15
COc1cc(/C=C/C(=O)OCC(=O)Nc2ccc(S(N)(=O)=O)cc2)ccc1O	52*	13	-19	-3	23*	-5
O=C(NCCO)c1ccc2nc(-c3ccco3)c(-c3ccco3)nc2c1	87*	13	40*	-5	92*	-1
C#Cc1cccc(Nc2nc(NCc3ccccc3)nc3ccsc23)c1	.	.	8	.	.	.
CCN(C(=O)COC(=O)c1cc2c(s1)CCCCC2)C1CCS(=O)(=O)C1 (stereo unspecified)	57	-2	5	-10	-8	-28
Cc1sc2nc(COC(=O)c3ccc(N4CCCC(C)C4)c([N+](=O)[O-])c3)[nH]c(=O)c2c1C (stereo unspecified)	-1	-5	-5	23	12	1
COC(=O)CCCC1=CC2=C(c3ccccc3)C(=O)C(C)(OC(=O)C3CCCC3)C(=O)C2=CN1CCN1CCOCC1 (stereo unspecified)	14	.	40*	8	16	.
S=c1[nH]nc(-c2cc(-c3ccccc3)n[nH]2)n1/N=C/C=C/c1ccco1	102*	30	3	28	62*	-9
COC(=O)C1=C(C)NC(=O)/C1=C\c1cc(C)n(-c2cc(C)cc(C)c2)c1C	83*	13	-5	20	97*	-21
CC1CCC2(CC1)NC(=O)N(CC(=O)Nc1cccc(S(=O)(=O)N3CCCC3)c1)C2=O (stereo unspecified)	.	.	15	.	.	.
Cc1cc2oc(=O)c(CC(=O)NCCCN(C)C)c(C)c2c2occ(C(C)(C)C)c12	3	-41	.	-9	3	37*
Cc1nn(C)c(C)c1S(=O)(=O)N(CC(=O)NCCCN1CC(C)CC(C)C1)c1ccc(C(C)C)cc1 (stereo unspecified)	-2	-21	-7	-7	-4	40*
SMILES	eIF4H inh	HCV NS3 hel inh	MLLE-PAM2 inh	HCV core dimer	PABP FP inh	FID counter
O=C1c2nc3cc(-c4ccco4)[nH]n3c(=O)c2CN1C1CCCCC1	50*	18	12	2	65*	-10
Oc1[nH]c2ccccc2c1N=Nc1cccc(Cl)c1	?	16	-2	-3	?	8
S=c1[nH]nc(-c2n[nH]c3c2CCC3)n1/N=C/C=C/c1ccco1	90*	10	-6	-5	68*	-8
Cc1ccc(S(=O)(=O)NC(=O)C2(C)CCN2C(=O)c2cccc(F)c2)cc1 (stereo unspecified)	.	.	4	.	.	.
COc1ccc(Cl)cc1NC(=S)Nc1ccccc1F	4	-6	41*	1	-1	0
Nc1c(C(=O)Nc2ccccc2)sc2nc(-c3cccnc3)ccc12	8	14	.	-4	13	-10
Cc1ccc(NC(=O)CN(C)C(=O)c2cc(-c3ccco3)nc3ccccc23)cc1	.	.	-15	65*	.	.
COc1ccc([C@H]2CC(=O)C=C(c3cccc4c3Oc3ccccc3S4)C2)cc1OC	.	.	1	.	.	.
O=C(N/N=C/c1ccc(O)c(O)c1)N/N=C/c1ccc(O)c(O)c1	56*	25	-8	.	42	-9
Cc1ccc(S(=O)(=O)N2C[C@H]3C(=O)C[C@@H](c4ccc(Cl)cc4)N(S(=O)(=O)c4ccccc4C)[C@H]3C[C@H]2c2ccc(Cl)cc2)cc1	.	.	-4	.	.	.
O=c1[nH]c2cc3c(cc2cc1CN(CCCO)Cc1nnnn1Cc1ccc(F)cc1)OCO3	4	2	46*	6	-5	-6
CNc1nc(-c2ccccc2)cc(C(F)(F)F)c1C#N	96*	4	8	-1	83*	2
CCc1cc2cc3c(cc2nc1SCC(=O)Nc1nccs1)OCO3	-10	-5	-13	-6	-16	0
C=C(C)C(=O)Nc1cccc(C2=NOC3(C2)C[C@@H](C(N)=O)N(C(=O)C(=C)C)C3)c1 (stereo partly specified)	93*	.	7	-103	61*	.
Cc1cc(/C([O-])=C(/C(=S)Nc2ccc(F)cc2)[n+]2ccccc2)c(C)n1-c1ccc(F)cc1	67*	35	-23	8	32	-3
Cc1cc2oc(=O)cc(CN3CCCCC3C)c2cc1Cl (stereo unspecified)	0	-3	-10	14	1	-10
COc1ccc(C(=O)NCc2ccc3c(c2)OCO3)cc1S(=O)(=O)N1CCCC1	.	.	-15	.	.	.
Cc1ccccc1NC(=O)c1sc2nc3c(c(-c4ccco4)c2c1N)CCC3	88*	28	14	33	58*	-14
CCN(Cc1cccs1)C(=O)CN1C(=O)NC(c2ccccc2)(c2ccccc2)C1=O	.	.	-17	.	.	.
COc1ccc(C[C@H]2CN3C(=NC[C@H]3C)N2CCNC(=O)c2ccc(C)c(Br)c2)cc1	6	-64	7	-8	-5	40*
CC(C)c1ccc(CN2CCN(C(=O)CSc3nnnn3C3CC3)CC2)cc1	.	.	-12	.	.	.
COc1cc2c(cc1OC)CN(C(=O)CSc1ccccc1C)CC2	.	.	46*	.	.	.
COCCNC(=O)C1CCCN(Cc2ccc(C)cc2)CC1 (stereo unspecified)	.	.	2	.	.	.
Cc1c(C(=O)NCc2ccc(C(C)C)cc2)sc(=O)n1Cc1ccc(S(=O)(=O)N(C)C)cc1	.	.	-3	.	.	.
